{"source": "ChEMBL document CHEMBL3352685", "about": "“Small-molecule inhibitors of 25-hydroxyvitamin D-24-hydroxylase (CYP24A1): synthesis and biological evaluation” (J Med Chem, 2014)", "key": {"[1]": {"target": "T1, 1,25-dihydroxyvitamin D(3) 24-hydroxylase, mitochondrial (Homo sapiens, UniProt Q07973)", "T1 sequence (Q07973 whole entry)": "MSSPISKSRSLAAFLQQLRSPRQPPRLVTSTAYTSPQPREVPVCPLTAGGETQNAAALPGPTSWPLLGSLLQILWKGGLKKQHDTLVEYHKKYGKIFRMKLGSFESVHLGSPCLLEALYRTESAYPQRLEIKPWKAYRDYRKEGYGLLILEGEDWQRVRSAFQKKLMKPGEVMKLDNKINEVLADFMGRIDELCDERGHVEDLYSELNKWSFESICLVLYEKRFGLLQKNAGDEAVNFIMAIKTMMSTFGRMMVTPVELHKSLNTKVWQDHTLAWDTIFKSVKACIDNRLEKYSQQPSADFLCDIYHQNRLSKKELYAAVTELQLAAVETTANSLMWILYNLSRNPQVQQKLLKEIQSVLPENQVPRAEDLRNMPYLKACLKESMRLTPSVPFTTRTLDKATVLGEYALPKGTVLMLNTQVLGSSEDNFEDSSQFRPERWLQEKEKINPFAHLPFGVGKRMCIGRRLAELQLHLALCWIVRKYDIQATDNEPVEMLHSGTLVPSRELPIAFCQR", "assay": "Inhibition of human MBP-tagged CYP24A1 expressed in Escherichia coli using 1,25(OH)2D3 substrate in presence of bovine adrenodoxin, adrenodoxin reductase and NADPH incubated at 37 degC for 25 mins by HPLC method"}, "[2]": {"assay": "Cytotoxicity against human primary CLL cells", "assay_type": "functional", "settings": "read-out: LD50 (the source's name); call rule not given here", "method_in_brief": "(§1)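 Primary CLL cells or normal B-cells from peripheral blood, purified by negative selection (CD3 Dynabeads; >90% purity by flow cytometry). Cultured at 1x10⁶/ml in RPMI with 10% FCS, penicillin/streptomycin and 5 ng/ml IL-4, 37 °C, 5% CO2. Exposed to inhibitor (0–1x10⁻⁷ M) up to 48 h. Annexin V-FITC/PI flow cytometry; LD50 from sigmoidal dose-response; triplicate.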"}, "[3]": {"target": "T1, 1,25-dihydroxyvitamin D(3) 24-hydroxylase, mitochondrial", "assay": "Inhibition of CYP24A1 in human primary CLL cells assessed as increase in VDR-regulated GADD45alpha mRNA expression at 0.05 to 0.10 uM in presence of 100 nM 1,25(OH)2D3 incubated for 24 hrs by quantitative RT-PCR method", "assay_type": "cell-based", "method_in_brief": "(§2)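 Primary CLL lymphocytes, purified by negative selection with CD3 beads (>90% purity), cultured in RPMI with 10% FCS, penicillin/streptomycin and 5 ng/ml IL-4 at 37°C, 5% CO2. Inhibitor 0, 0.01, 0.05 or 0.1 µM for 24 h with or without calcitriol (10 or 100 nM). Total RNA reverse transcribed, SYBR Green real-time PCR, 35 cycles. Target mRNA expressed as ratio to RPS14 from crossing points. Duplicates.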"}, "[4]": {"target": "T1, 1,25-dihydroxyvitamin D(3) 24-hydroxylase, mitochondrial", "assay": "Inhibition of CYP24A1 in human primary CLL cells assessed as increase in VDR-regulated CDKN1A mRNA expression at 0.05 to 0.10 uM in presence of 100 nM 1,25(OH)2D3 incubated for 24 hrs by quantitative RT-PCR method", "assay_type": "cell-based", "method_in_brief": "as §2"}, "[5]": {"target": "T1, 1,25-dihydroxyvitamin D(3) 24-hydroxylase, mitochondrial", "assay": "Inhibition of CYP24A1 in human primary CLL cells assessed as increase in VDR-regulated CDKN1A mRNA expression in presence of 100 nM calcitriol incubated for 24 hrs by quantitative RT-PCR method", "assay_type": "cell-based", "method_in_brief": "as §2"}, "[6]": {"assay": "Induction of apoptosis in human primary CLL cells after 48 hrs by Annexin V/propidium iodide staining based flow cytometry", "assay_type": "functional", "method_in_brief": "as §1"}, "[7]": {"assay": "Induction of apoptosis in normal human B cells after 48 hrs by Annexin V/propidium iodide staining based flow cytometry", "assay_type": "cell-based, B cell", "settings": "read-out: LD50", "method_in_brief": "as §1"}}}
{"smiles": "COc1ccc(/C=C/c2ccc(C(=O)NCC(c3ccccc3)n3ccnc3)cc2)cc1", "note": "(configuration not stated)", "values": [{"measurement": "IC50", "setting": "[1]", "value": 340, "unit": "nM"}, {"measurement": "Ki", "setting": "[1]", "value": 24, "unit": "nM"}, {"measurement": "CC50", "setting": "[2]", "value": 3200, "unit": "nM"}]}
{"smiles": "C=C1/C(=C\\C=C2/CCC[C@]3(C)[C@@H]([C@H](C)CCS(=N)(=O)c4ccccc4)CC[C@@H]23)C[C@@H](O)C[C@@H]1O", "note": "(some centres not stated)", "values": [{"measurement": "IC50", "setting": "[1]", "value": 6.5, "unit": "nM"}]}
{"smiles": "COc1cc(/C=C/c2ccc(CCC(OS(=O)(=O)c3ccc(C)cc3)C(C)(C)C)cc2)cc(OC)c1", "note": "(configuration not stated)", "values": [{"measurement": "IC50", "setting": "[1]", "value": 2900, "unit": "nM"}, {"measurement": "Ki", "setting": "[1]", "value": 210, "unit": "nM"}]}
{"smiles": "C=C1/C(=C\\C=C2/CCC[C@]3(C)C([C@H](C)C/C=C/S(=O)(=O)C(C)(C)C)=CC[C@@H]23)C[C@@H](O)C[C@@H]1O", "note": "[LUNACALCIPOL]", "values": [{"measurement": "IC50", "setting": "[1]", "value": 27, "unit": "nM"}]}
{"smiles": "COc1cc(/C=C/c2ccc(C(=O)NCC(c3ccccc3)n3ccnc3)cc2)cc(OC)c1OC", "note": "(configuration not stated)", "values": [{"measurement": "IC50", "setting": "[1]", "value": 140, "unit": "nM"}, {"measurement": "Ki", "setting": "[1]", "value": 9.7, "unit": "nM"}, {"measurement": "CC50", "setting": "[2]", "value": 3500, "unit": "nM"}, {"measurement": "inhibition (INH)", "setting": "[3]", "value": "Active"}, {"measurement": "inhibition (INH)", "setting": "[4]", "value": "Active"}]}
{"smiles": "Nc1nc(F)nc2c1ncn2[C@@H]1O[C@H](CO)[C@@H](O)[C@@H]1O", "note": "[FLUDARABINE]", "values": [{"measurement": "CC50", "setting": "[2]", "value": 1100, "unit": "nM"}]}
{"smiles": "COc1cc(/C=C/c2ccc(C(=O)NCC(c3ccccc3)n3ccnc3)cc2)cc(OC)c1", "note": "(configuration not stated)", "values": [{"measurement": "IC50", "setting": "[1]", "value": 110, "unit": "nM"}, {"measurement": "Ki", "setting": "[1]", "value": 7.8, "unit": "nM"}, {"measurement": "CC50", "setting": "[2]", "value": 13, "unit": "nM"}, {"measurement": "inhibition (INH)", "setting": "[5]", "value": "Dose-dependent effect"}, {"measurement": "inhibition (INH)", "setting": "[3]", "value": "Active"}, {"measurement": "inhibition (INH)", "setting": "[4]", "value": "Active"}]}
{"smiles": "C=C1CC[C@H](O)C/C1=C/C=C1\\CCC[C@]2(C)[C@@H]([C@H](C)CCCOS(=O)(=O)c3ccc(C)cc3)CC[C@@H]12", "values": [{"measurement": "Ki", "setting": "[1]", "value": 39, "unit": "nM"}]}
{"smiles": "COc1cc(/C=C/c2ccc(CCC(OS(C)(=O)=O)C(C)(C)C)cc2)cc(OC)c1", "note": "(configuration not stated)", "values": [{"measurement": "IC50", "setting": "[1]", "value": 5400, "unit": "nM"}, {"measurement": "Ki", "setting": "[1]", "value": 380, "unit": "nM"}]}
{"smiles": "CC(C)(C)C(=O)/C(=C/c1ccc(/C=C/c2ccccc2)cc1)n1ccnc1", "values": [{"measurement": "IC50", "setting": "[1]", "value": 180, "unit": "nM"}, {"measurement": "Ki", "setting": "[1]", "value": 13, "unit": "nM"}]}
{"smiles": "COc1cc(/C=C/c2ccc(CCC(OC(=O)n3ccnc3)C(C)(C)C)cc2)cc(OC)c1", "note": "(configuration not stated)", "values": [{"measurement": "IC50", "setting": "[1]", "value": 160, "unit": "nM"}, {"measurement": "Ki", "setting": "[1]", "value": 11, "unit": "nM"}]}
{"smiles": "CC(C)(C)C(CCc1ccc(/C=C/c2ccccc2)cc1)OS(C)(=O)=O", "note": "(configuration not stated)", "values": [{"measurement": "IC50", "setting": "[1]", "value": 5600, "unit": "nM"}, {"measurement": "Ki", "setting": "[1]", "value": 400, "unit": "nM"}]}
{"smiles": "C=C1/C(=C\\C=C2/CCC[C@]3(C)[C@@H]([C@H](C)CCCC(C)(C)O)CC[C@@H]23)C[C@@H](O)C[C@@H]1O", "note": "[CALCITRIOL]", "values": [{"measurement": "LD50", "setting": "[6]", "value": 2.86, "unit": "×10⁻⁷ M"}, {"measurement": "CC50 at 48 h", "setting": "[7]", "value": 6.51, "unit": "µM"}]}
{"smiles": "C=C1[C@H](O)CC(=C/C=C2\\CCC[C@]3(C)[C@@H]([C@H](C)CCCNC4CC4)CC[C@@H]23)C[C@H]1O", "values": [{"measurement": "Ki", "setting": "[1]", "value": 42, "unit": "nM"}]}
{"smiles": "C=C1[C@H](O)CC(=C/C=C2\\CCC[C@]3(C)[C@@H]([C@H](C)Cn4ccnc4)CC[C@@H]23)C[C@H]1O", "values": [{"measurement": "Ki", "setting": "[1]", "value": 21, "unit": "nM"}]}
{"smiles": "O=C(NCC(c1ccccc1)n1ccnc1)c1ccc(/C=C/c2ccc(F)cc2)cc1", "note": "(configuration not stated)", "values": [{"measurement": "IC50", "setting": "[1]", "value": 260, "unit": "nM"}, {"measurement": "Ki", "setting": "[1]", "value": 19, "unit": "nM"}, {"measurement": "CC50", "setting": "[2]", "value": 15, "unit": "nM"}]}
{"smiles": "Clc1cccc(C(c2ccc3[nH]cnc3c2)n2ccnc2)c1", "note": "(configuration not stated) [LIAROZOLE]", "values": [{"measurement": "IC50", "setting": "[1]", "value": 2.3, "unit": "nM"}]}
{"smiles": "COc1cc(/C=C/c2ccc(CCC(=O)C(C)(C)C)cc2)cc(OC)c1", "values": [{"measurement": "IC50", "setting": "[1]", "value": 2100, "unit": "nM"}, {"measurement": "Ki", "setting": "[1]", "value": 150, "unit": "nM"}]}
{"smiles": "O=C(NCC(c1ccccc1)n1ccnc1)c1ccc(/C=C/c2ccccc2)cc1", "note": "(configuration not stated)", "values": [{"measurement": "IC50", "setting": "[1]", "value": 400, "unit": "nM"}, {"measurement": "Ki", "setting": "[1]", "value": 28, "unit": "nM"}, {"measurement": "CC50", "setting": "[2]", "value": 27, "unit": "nM"}]}
{"smiles": "CC(C)(C)C(=O)C(Cc1ccc(CCc2ccccc2)cc1)n1ccnc1", "note": "(configuration not stated)", "values": [{"measurement": "IC50", "setting": "[1]", "value": 600, "unit": "nM"}, {"measurement": "Ki", "setting": "[1]", "value": 42, "unit": "nM"}]}
{"smiles": "O=C(NCC(c1ccccc1)n1ccnc1)c1ccc(CCc2ccc(F)cc2)cc1", "note": "(configuration not stated)", "values": [{"measurement": "IC50", "setting": "[1]", "value": 510, "unit": "nM"}, {"measurement": "Ki", "setting": "[1]", "value": 36, "unit": "nM"}]}
{"smiles": "O=C(NCC(c1ccccc1)n1ccnc1)c1ccc(S(=O)(=O)Nc2ccccc2)cc1", "note": "(configuration not stated)", "values": [{"measurement": "IC50", "setting": "[1]", "value": 1300, "unit": "nM"}, {"measurement": "Ki", "setting": "[1]", "value": 91, "unit": "nM"}]}
